Reference: ChEMBL document CHEMBL3232870, “Discovery of 3-(4-methanesulfonylphenoxy)-N-[1-(2-methoxy-ethoxymethyl)-1H-pyrazol-3-yl]-5-(3-methylpyridin-2-yl)-benzamide as a novel glucokinase activator (GKA) for the treatment of type 2 diabetes mellitus” (Bioorg Med Chem, 2014)

Key:
Hexokinase-4 = molecular target: T1, Hexokinase-4 (Homo sapiens, UniProt P35557); experiment: Activation of recombinant human pancreatic glucokinase using 10 mM glucose by spectrophotometry
T1 sequence (P35557 whole entry): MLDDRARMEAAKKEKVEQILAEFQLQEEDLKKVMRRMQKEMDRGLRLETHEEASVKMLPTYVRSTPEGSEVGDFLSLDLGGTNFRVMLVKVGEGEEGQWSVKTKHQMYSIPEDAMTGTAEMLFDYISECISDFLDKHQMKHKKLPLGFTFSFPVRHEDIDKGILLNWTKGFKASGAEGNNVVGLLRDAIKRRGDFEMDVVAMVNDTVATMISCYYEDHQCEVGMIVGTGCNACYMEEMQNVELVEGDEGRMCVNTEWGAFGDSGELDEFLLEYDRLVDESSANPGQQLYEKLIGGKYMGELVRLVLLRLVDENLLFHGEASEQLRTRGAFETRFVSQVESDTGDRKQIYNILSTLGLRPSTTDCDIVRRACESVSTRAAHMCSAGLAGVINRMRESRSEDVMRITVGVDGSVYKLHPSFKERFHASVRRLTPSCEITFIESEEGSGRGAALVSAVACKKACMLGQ
Summary of the method: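 Purified recombinant human pancreatic glucokinase, compounds in DMSO. Buffer: 25 mM HEPES pH 7.4, 10 mM glucose, 25 mM KCl, 1 mM MgCl2, 1 mM DTT, 1 mM ATP, 1 mM NADP, 2.5 U/mL G6PDH. Activity was expressed against DMSO-only control (100%). EC50 came from 12 concentrations fitted to a variable-slope sigmoidal curve. Values are means of three duplicate runs.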

[1] = Mean residence time in ICR mouse at 3 mg/kg, iv and 10 mg/kg, po; format: ADME, organism-based; settings: in vivo
Summary of the method: (§1)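 Male ICR mice and 7-week-old SD rats received a 3 mg/kg iv bolus or a 10 mg/kg oral gavage dose. Plasma was precipitated with 2 volumes of acetonitrile and analysed by HPLC. Parameters came from noncompartmental analysis.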

[2] = Tmax in male Sprague-Dawley rat at 500 mg/kg, po measured on day 14; format: ADME, organism-based; set-up: dose 500 mg/kg, route oral; settings: in vivo
Summary of the method: (§2)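 Sprague–Dawley rats of both sexes, 5 weeks old at arrival, received daily oral gavage at 0, 250, 500 or 1000 mg/kg/day for 14 days. Vehicle was 0.5% methylcellulose at 10 mL/kg. Toxicokinetics were taken on Day 1 and Day 14. Necropsy was by Day 15. Testis was fixed in modified Davidson's fixative, paraffin-sectioned and H&E-stained, with histopathology on control and high-dose groups only.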

[3] = Oral bioavailability in ICR mouse at 10 mg/kg; format: ADME, organism-based; settings: in vivo; summary of the method: as §1
[4] = Volume of distribution at steady state in ICR mouse at 3 mg/kg, iv and 10 mg/kg, po; format: ADME, organism-based; settings: in vivo, read-out: Vdss; summary of the method: as §1
[5] = AUC in ICR mouse at 3 mg/kg, iv and 10 mg/kg, po; format: ADME, organism-based; settings: plasma
Summary of the method: (§3)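 Male ICR mice and 7-week-old SD rats received a 3 mg/kg intravenous bolus or a 10 mg/kg oral gavage dose. Plasma was deproteinized with acetonitrile (2 volumes) and compound measured by HPLC. Parameters came from noncompartmental analysis.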

[6] = AUC (0 to t) in male Sprague-Dawley rat at 250 mg/kg, po measured on day 14; format: ADME, organism-based; set-up: dose 250 mg/kg, route oral; settings: plasma
Summary of the method: (§4)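 Sprague–Dawley rats, 5 weeks old at arrival, both sexes. Given the compound by oral gavage once daily for 14 days at 0, 250, 500 or 1000 mg/kg/day, with 0.5% methylcellulose as vehicle. Toxicokinetic parameters were determined on Day 1 and Day 14.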

Mus musculus [7] = experiment: Toxicity in C57BL/J6 db/db mouse assessed as effect on body weight at 50 mg/kg, po; format: organism-based; set-up: dose 50 mg/kg, route oral; settings: in vivo
Salmonella typhimurium [8] = experiment: Genotoxicity in Salmonella typhimurium TA100 assessed as increase in number of revertants at 1.5 to 5000 ug/plate by Ames test in absence of S9 fraction; format: toxicity, organism-based; settings: salmonella enterica subsp. enterica serovar typhimurium
Summary of the method: (§5)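 Ames reverse mutation test by direct plate incorporation in S. typhimurium TA98 and TA100, with or without Aroclor 1254-induced rat liver S9 mix. Compound in DMSO at 1.5–5000 µg/plate, plated in top agar, incubated 37 °C for about 50 h, then revertant colonies counted. Plates were checked for precipitation and cytotoxicity. A positive was a reproducible, dose-related increase in revertants of more than 2-fold.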

[9] = AUC (0 to t) in male Sprague-Dawley rat at 500 mg/kg, po measured on day 1; format: ADME, organism-based; set-up: dose 500 mg/kg, route oral; settings: plasma; summary of the method: as §4
[10] = Cmax in male Sprague-Dawley rat at 500 mg/kg, po measured on day 14; format: ADME, organism-based; set-up: dose 500 mg/kg, route oral; settings: in vivo; summary of the method: as §4
[11] = Cmax in male Sprague-Dawley rat at 250 mg/kg, po measured on day 14; format: ADME, organism-based; set-up: dose 250 mg/kg, route oral; settings: in vivo; summary of the method: as §4
Salmonella typhimurium [12] = experiment: Genotoxicity in Salmonella typhimurium TA98 assessed as increase in number of revertants at 1.5 to 5000 ug/plate by Ames test in presence of S9 fraction; format: toxicity, organism-based; settings: salmonella enterica subsp. enterica serovar typhimurium; summary of the method: as §5
[13] = Cmax in male Sprague-Dawley rat at 500 mg/kg, po measured on day 1; format: ADME, organism-based; set-up: dose 500 mg/kg, route oral; settings: in vivo; summary of the method: as §4
[14] = Metabolic stability in mouse liver microsomes assessed as compound remaining after 1 hr relative to control; format: ADME; settings: read-out: Stability
Summary of the method: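 Liver microsomes from mouse, dog or human were incubated with compound for 1 h, and the percentage of compound remaining was determined.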

[15] = AUC (0 to t) in male Sprague-Dawley rat at 1000 mg/kg, po measured on day 1; format: ADME, organism-based; set-up: dose 1000 mg/kg, route oral; settings: plasma; summary of the method: as §4
[16] = Tmax in male Sprague-Dawley rat at 250 mg/kg, po measured on day 1; format: ADME, organism-based; set-up: dose 250 mg/kg, route oral; settings: in vivo; summary of the method: as §2
[17] = Cmax in female Sprague-Dawley rat at 250 mg/kg, po measured on day 14; format: ADME, organism-based; set-up: dose 250 mg/kg, route oral; settings: in vivo; summary of the method: as §4
[18] = AUC (0 to t) in female Sprague-Dawley rat at 1000 mg/kg, po measured on day 1; format: ADME, organism-based; set-up: dose 1000 mg/kg, route oral; settings: plasma; summary of the method: as §4
[19] = AUC in Sprague-Dawley rat at 3 mg/kg, iv and 10 mg/kg, po; format: ADME, organism-based; settings: plasma; summary of the method: as §3
[20] = Cmax in Sprague-Dawley rat at 3 mg/kg, iv and 10 mg/kg, po; format: ADME, organism-based; settings: in vivo; summary of the method: as §3
[21] = AUC (0 to t) in female Sprague-Dawley rat at 250 mg/kg, po measured on day 14; format: ADME, organism-based; set-up: dose 250 mg/kg, route oral; settings: plasma; summary of the method: as §4
[22] = Volume of distribution at steady state in Sprague-Dawley rat at 3 mg/kg, iv and 10 mg/kg, po; format: ADME, organism-based; settings: in vivo, read-out: Vdss; summary of the method: as §1
MIN6 = experiment: Increase in 11 mM glucose-stimulated insulin secretion in mouse MIN6 cells measured for 1 hr by ELISA; format: functional
[23] = AUC (0 to t) in female Sprague-Dawley rat at 500 mg/kg, po measured on day 14; format: ADME, organism-based; set-up: dose 500 mg/kg, route oral; settings: plasma; summary of the method: as §4
Mus musculus [24] = experiment: Antidiabetic activity in glucose-treated C57BL/J6 db/db mouse assessed as reduction of glucose AUC at 30 to 100 mg/kg, po administered for 2 weeks preincubated for 30 mins followed by glucose challenge measured after 30 to 180 mins by oral glucose tolerance test relative to control; format: functional; set-up: scale not given: the % may be the effect or the level left
Summary of the method: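 Oral glucose tolerance test. Mice: eight-week-old male C57BL/6 or ten-week-old male C57BLKS/J db/db, fasted overnight with water. Compound or 0.5% methylcellulose vehicle given orally, then an oral 2 g/kg glucose challenge 30 min later. Tail-tip blood glucose was read just before and at 30, 60, 90, 120 and 180 min. AUC was calculated from the time–glucose curve; n = 6.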

EC50 (Hexokinase-4): 315 nM
MRT [1]: 0.92 h
Tmax [2]: 3 h
bioavailability [3]: 24%
Vd [4]: 0.18 L/kg
AUC [5]: 11900 ng·h/mL
AUC(0-t) [6]: 8180 ng·h/mL
AUC(0-t) [9]: 16900 ng·h/mL
Cmax [10]: 2800 ng/mL
Cmax [11]: 1820 ng/mL
Cmax [13]: 4100 ng/mL
remaining at 1 h [14]: > 60%
AUC(0-t) [15]: 35400 ng·h/mL
Tmax [16]: 2.7 h
Cmax [17]: 5200 ng/mL
AUC(0-t) [18]: 29200 ng·h/mL
AUC [19]: 3800 ng·h/mL
Cmax [20]: 3700 ng/mL
AUC(0-t) [21]: 17600 ng·h/mL
Vd [22]: 0.21 L/kg
AUC(0-t) [23]: 16300 ng·h/mL
Structure (SMILES): COCCOCn1ccc(NC(=O)c2cc(Oc3ccc(S(C)(=O)=O)cc3)cc(-c3ncccc3C)c2)n1
Activity (Mus musculus [7]): Non-toxic
Activity (Salmonella typhimurium [8]): Non-toxic
Activity (Salmonella typhimurium [12]): Non-toxic
fold change (FC) (MIN6): 9
Activity (Mus musculus [24]): 39.8%
